The values below come from ChEMBL document CHEMBL1145465, “PhoU is a persistence switch involved in persister formation and tolerance to multiple antibiotics and stresses in Escherichia coli” (2007).

Experiment [1] has as its system Escherichia coli. In words: Antibacterial activity against Escherichia coli K12 mutant JHU313 at 100 ug/ml after 48 hrs by disc diffusion method. Type of experiment: functional. The procedure, abridged: (§1)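 Kirby-Bauer disc assay: log-phase LB culture was spread on LB agar for confluent growth. 7-mm nitrocellulose discs were soaked in antibiotic at the listed concentration and placed on the agar. After 48 h at 37°C, the diameter of the inhibition zone was measured in mm.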

Experiment [2] relates to Escherichia coli. Put plainly: Antibacterial activity against Escherichia coli K12 containing deletion deltaphoB mutant assessed as cell count in stationary phase at 100 ug/ml after 24 hrs. Type of experiment: functional. The procedure, abridged:
(§2)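 Deletion mutants were made by the Datsenko–Wanner method. Log-phase or stationary-phase cultures were exposed to ampicillin at 100 μg/ml. CFU/ml was determined at the start and after 5, 24 and 72 h of exposure.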

Experiment [3] has as its system Escherichia coli. Put plainly: Antibacterial activity against Escherichia coli K12 mutant JHU313 assessed as cell count at 100 ug/ml.
The test system of experiment [4] is Escherichia coli. Put plainly: Antibacterial activity against Escherichia coli K12 containing deletion deltaphoBR mutant assessed as cell count in stationary phase at 100 ug/ml after 24 hrs. Type of experiment: functional. The method in brief: as §2
Experiment [5] has as its system Escherichia coli. Put plainly: Antibacterial activity against Escherichia coli K12 PhoU wild type W3110 assessed as cell count in stationary phase at 100 ug/ml after 5 hrs. Type of experiment: functional. The method in brief:
(§3)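 Log-phase or stationary-phase cultures exposed to ampicillin 100 μg/ml in MOPS minimal medium (pH 5.0) at 37°C without shaking, for 5 h up to 10 days. Aliquots were taken at each time point, washed in saline and plated on LB plates for viable CFU/ml.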

Experiment [6] deals with Escherichia coli. Put plainly: Antibacterial activity against Escherichia coli K12 PhoU wild type W3110 at 100 ug/ml after 48 hrs by disc diffusion method. Type of experiment: functional. The procedure, abridged:
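Kirby-Bauer disc assay. Log-phase LB culture (10⁸ bacteria) was spread for confluent growth on LB agar. 7 mm nitrocellulose discs soaked in antibiotic at the listed concentrations were laid on the agar. Inhibition zone diameter (mm) was measured after 48 h at 37°C.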

The subject of experiment [7] is Escherichia coli. In words: Antibacterial activity against Escherichia coli K12 PhoU wild type W3110 assessed as cell count in stationary phase at 100 ug/ml after 10 days. Type of experiment: functional. The procedure, abridged:
as §3

The subject of experiment [8] is Escherichia coli. Put plainly: Antibacterial activity against Escherichia coli K12 containing deletion deltaphoR mutant assessed as cell count in log phase at 100 ug/ml after 5 hrs. Type of experiment: functional. The procedure, abridged:
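Wild-type W3110-derived deletion mutants were made by the Datsenko–Wanner method. Log-phase or stationary-phase cultures were exposed to ampicillin 100 μg/ml in MOPS minimal medium at pH 5.0, at 37°C without shaking. Aliquots were taken at set times, washed in saline and plated on LB for viable CFU/ml.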

Experiment [9] deals with Escherichia coli. Put plainly: Antibacterial activity against Escherichia coli K12 mutant JHU313 containing plasmid PhoU at 4 ug/ml after 48 hrs by disc diffusion method. Format: functional. The procedure, abridged:
as §1

Experiment [10] concerns Escherichia coli. Put plainly: Antibacterial activity against Escherichia coli K12 mutant JHU313 containing plasmid vector at 0.1 ug/ml after 48 hrs by disc diffusion method. Format: functional. The method in brief: as §1
For experiment [11], the system named is Escherichia coli. In words: Antibacterial activity against Escherichia coli K12 containing deletion deltaphoU mutant assessed as cell count in log phase at 3 ug/ml after 5 hrs. Type of experiment: functional. The procedure, abridged: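 Log-phase or stationary-phase cultures of the ΔphoU deletion mutant (Datsenko–Wanner construction) were exposed to norfloxacin 3 μg/ml in MOPS minimal medium, pH 5.0, at 37°C without shaking, for up to 10 days. Sampled aliquots were washed in saline and plated on LB agar for CFU/ml.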

The subject of experiment [12] is Escherichia coli. In words: Antibacterial activity against Escherichia coli K12 PhoU wild type W3110 assessed as cell count in stationary phase at 3 ug/ml after 5 days. Type of experiment: functional. The procedure, abridged:
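Log-phase or stationary-phase cultures were exposed to ampicillin (100 μg/ml) or norfloxacin (3 μg/ml) in MOPS minimal medium, pH 5.0, at 37°C without shaking, for 5 h to 10 days. Aliquots were saline-washed and plated on LB for CFU/ml.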

Each structure is given as a SMILES string.

With `CC1(C)S[C@@H]2[C@H](NC(=O)[C@H](N)c3ccccc3)C(=O)N2[C@H]1C(=O)O` [AMPICILLIN], the inhibition zone (IZ) was found to be 40 mm in [1] and 35 mm in experiment [6]. Further, the CFU was 1.8 10^9/ml in [2]; 1.4 10^7/ml in [3]; 1.7 10^9/ml in experiment [4]; 5 10^9/ml in experiment [5]; 2 10^5/ml in [7]; 1 10^3/ml in experiment [8].
`CCn1cc(C(=O)O)c(=O)c2cc(F)c(N3CCNCC3)cc21` [NORFLOXACIN]: the inhibition zone (IZ) is 36 mm in experiment [9] and 29 mm in experiment [10]. Further, the CFU in experiment [11] was 5 10^7/ml; in experiment [12] it was 4 10^6/ml.
